EBNA-1 inhibitor: EBNA-1 DNA-binding inhibitors, primary screen, biochemical, fluorescence polarization | 300,000 tested, 0.34% active | inhibition, % at 14.8 µM | AID 1950, 2009; in the data active means inhibition above about 28%
ZTA DNA inh: counter-screen for EBNA-1 inhibitors: inhibitors of Epstein-Barr virus ZTA; P03206; 320,000 tested, 0.15% active; ZTA-DNA binding, fluorescence polarization; AID 2234; inhibition, % at 11 µM; in the data active means inhibition above about 33%
Target sequence (P03206 whole entry, looked up): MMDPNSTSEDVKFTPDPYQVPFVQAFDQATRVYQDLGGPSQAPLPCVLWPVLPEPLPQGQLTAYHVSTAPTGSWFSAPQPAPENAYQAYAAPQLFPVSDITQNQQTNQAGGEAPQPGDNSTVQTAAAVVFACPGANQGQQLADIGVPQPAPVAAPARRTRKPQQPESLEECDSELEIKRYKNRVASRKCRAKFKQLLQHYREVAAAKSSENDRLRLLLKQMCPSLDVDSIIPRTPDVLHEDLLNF
HCV NS3 hel inh: inhibitors of HCV NS3 helicase, primary screen, biochemical, Cy5 molecular beacon fluorescence | Hepatitis C virus NS3 helicase | NS3 helicase DNA unwinding | inhibition, % at 10.9 µM | 290,000 tested, 0.56% active | AID 1800, 2009;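 active means inhibition above the mean of all tested compounds plus 3 SD, set per campaign, cut at about 35% in these data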
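Material: hepatitis C virus NS3 helicase domain fragment enzyme; measured by: Cy5 fluorescence, 0 and 60 min reads; control set: DMSO and thioflavine S; incubation: 60 min unwinding reaction at 25 °C after ATP addition; read-out basis: % inhibition from 60/0 min fluorescence ratio, DMSO 0%, thioflavine S 100%; repeats: singlicate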
DNA FID counter: compounds displacing fluorescent DNA intercalator, primary screen, artefact control for HCV NS3 helicase inhibitor project, biochemical, FID fluorescence; DNA fluorescent intercalator displacement; inhibition, % at 7.9 µM; 290,000 tested, 0.17% active; AID 1845, 2009; in the data active means inhibition above about 37%;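 further: higher means more ethidium bromide displaced from hairpin DNA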
FGF22 binding: binders of human FGF22 protein, primary screen, FGF22 synaptogenesis inhibitor project, biophysical, thermal shift, single point; activity (Tm shift, normalised), % at 9.99 µM; 340,000 tested, 1.5% active; AID 651658, 2012; recombinant FGF22 thermal shift, SYPRO orange fluorescence; percent of sucrose octasulfate shift, DMSO zero;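 active means mean Tm shift, scaled 0 neutral to 100 positive control, at about 1.3% or above, every replicate too, limit read from the data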
Target sequence (Q9HCT0 whole entry, looked up): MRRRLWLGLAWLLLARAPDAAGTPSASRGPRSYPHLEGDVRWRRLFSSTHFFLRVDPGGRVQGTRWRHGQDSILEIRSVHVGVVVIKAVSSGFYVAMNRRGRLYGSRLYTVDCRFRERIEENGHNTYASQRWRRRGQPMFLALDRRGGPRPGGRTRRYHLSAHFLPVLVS
GRIN3A LBD mod: binders of NR3A ligand-binding domain, primary screen, biophysical, differential scanning fluorimetry, uHTS. Glutamate receptor ionotropic, NMDA 3A (GRIN3A) ligand-binding domain. NR3A LBD differential scanning fluorimetry, Tm shift; 0% = protein alone, 100% = glycine-bound protein. Tm shift relative to glycine control, % at 25 µM. 340,000 tested, 2.5% active. AID 1259313, 2017;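 active means melting temperature shift of at least 10% of the positive control shift, at one fixed dose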
A number is an active result; . = inactive; / = no result given; ! = not confirmed by another sample. Shown are actives, neighbours in structure and some others; about 3.6% of the full set was active somewhere.

SMILES	EBNA-1 inhibitor	ZTA DNA inh	HCV NS3 hel inh	DNA FID counter	FGF22 binding	GRIN3A LBD mod
CCN(c1cccc(C)c1)S(=O)(=O)c1cc2[nH]c(=O)c(=O)[nH]c2cc1C	/	/	/	/	.	/
NS(=O)(=O)c1ccc(NC(=O)COc2ccc(Cl)cc2)cc1	.	.	.	.	.	.
O=C(N/C=C/n1cnc2cc(C(F)(F)F)ccc21)c1ccccc1F	.	.	.	.	44.3	.
O=C(Nc1ccc(Cl)cn1)c1ccc([N+](=O)[O-])o1	/	/	.	.	43	.
COc1ccccc1/C=C1\SC(=S)N(CCC(=O)NNC(=O)c2ccccc2O)C1=O	.	.	.	.	/	11
COc1ccc(NC(=O)c2nc[nH]c2C(=O)N(C)CCO)cc1	/	/	/	/	43	/
[O-][n+]1onc2c1CCc1c-2nc(-c2ccccc2)n1OCc1ccccc1	.	.	.	.	/	.
CC(=O)Nc1cccc(NC(=O)c2cccc(-c3ccc(O)cc3)c2)c1	.	.	.	.	.	10
COc1ccccc1C(=O)Nc1ccc2c(c1)C(=O)N(C)[C@@H]1CC[C@@H](CC(=O)NCCc3ccncc3)O[C@H]1CO2	/	/	/	/	.	/
O=C(NCc1ccccc1)c1ccc(Cn2cc(C(F)(F)F)ccc2=O)cc1	.	.	.	.	/	.
O=C(Cc1ccc(Cl)cc1)Nc1ccccc1Sc1ccccc1	.	.	.	.	/	15
CCOc1ccc(-c2n[nH]c(C)c2Oc2ccc(OC)cc2)c(O)c1	.	.	.	.	/	12
CCC(=O)N1[C@@H]2c3ccc(/C=C/c4ccccc4)c(=O)n3C[C@H]1[C@H](CO)[C@H]2C(=O)N1CCOCC1	/	/	/	/	.	/
O=C(Cc1ccccc1)N1CCN=C1SCc1cccc([N+](=O)[O-])c1	.	.	.	.	43.0	.
CNC(=O)c1ccsc1NC(=O)CCS(=O)(=O)c1ccccc1	.	.	.	.	43	.
CCc1ccc(NC(=O)c2ccc(F)c(S(=O)(=O)NCC3COc4ccccc4O3)c2)cc1 (stereo not given)	.	.	.	.	/	16
N=c1c2c(-c3ccccc3)c(-c3ccccc3)n(Cc3ccccc3)c2ncn1CCO	.	.	.	37	/	.
CCOC(=O)N1CCN(C(=O)C2CCN(C(=O)c3ccccc3C)CC2)CC1	/	/	/	/	1.4	.
O=C(Cc1ccccc1)N/N=C/c1ccc(OC(=O)/C=C\c2ccco2)cc1	.	.	.	.	/	.
O=C(CCCCC(=O)Nc1c(I)cc(I)c(C(=O)O)c1I)Nc1c(I)cc(I)c(C(=O)O)c1I	.	.	/	/	/	.
CCn1ccnc1CN(C)Cc1cn(-c2ccc(C)cc2)nc1-c1cccc(C)c1	.	.	.	.	.	24
CCCC(=O)Nc1ccc2c(c1)C(=O)N(C)C[C@H](OC)[C@H](C)CN(C(=O)CC1CC1)[C@H](C)CO2	/	/	/	/	.	/
Cc1cccc(-c2cc(N)n(-c3ccccc3)n2)c1	/	/	.	.	.	30.9
CCS(=O)(=O)Nc1ccc2c(c1)C(=O)N(C)C[C@H](OC)[C@@H](C)CN(C(=O)NC(C)C)[C@@H](C)CO2	/	/	/	/	.	/
Cc1ccc(N2C(=O)C3C4C=CC(CNC(=S)Nc5ccc(Cl)cc5)(O4)C3C2=O)cc1 (stereo not given)	.	.	.	.	.	11.7
SMILES	EBNA-1 inhibitor	ZTA DNA inh	HCV NS3 hel inh	DNA FID counter	FGF22 binding	GRIN3A LBD mod
O=C(Nc1cc(S(=O)(=O)Nc2ccccc2Cl)ccc1O)c1ccc(F)cc1F	/	/	/	/	/	.
COc1cc2c(cc1OC)CN(CC(=O)Nc1ccccc1SC)CC2	.	.	.	.	43.1	.
COc1cccc(-c2cc(C(=O)Nc3c(C)nn(Cc4ccccc4)c3C)no2)c1	.	.	.	.	.	.
Clc1ccc2c(N/N=C/c3cccnc3)ccnc2c1	.	.	.	.	.	.
CN(/N=C/c1ccc(O)cc1O)c1ncc(C(F)(F)F)cc1Cl	.	.	.	.	.	25.9
COc1cccc(NS(=O)(=O)c2ccc3c(c2)CCCN3C(C)=O)c1	.	.	.	.	.	.
O=C(CNC(=O)c1ccc(Cl)cc1)OC1CCOC1=O (stereo not given)	.	.	.	.	43	.
Cc1ccc(NS(=O)(=O)c2cc(C(=O)Nc3cccc([N+](=O)[O-])c3)ccc2C)cc1	.	.	.	.	.	21
O=C(C[C@@H]1CC[C@@H]2[C@H](COC[C@H](O)CN2Cc2cccc(C(F)(F)F)c2)O1)NCc1ccncc1	/	/	/	/	.	/
CCc1ccc(CCC(=O)Nc2ccc(OC)cc2)o1	.	.	.	.	/	32.5
CCOC(=O)c1cccc(NC(=O)c2ccc(NC(=O)c3ccco3)cc2)c1	.	.	.	.	.	31
N#CC(c1ccccn1)c1ncc(C(F)(F)F)cc1Cl (stereo not given)	.	.	.	.	43	.
COc1cccc2c1C(CCCC(=O)O)CCC2 (stereo not given)	/	/	/	/	.	.
Cc1ccccc1OCC(=O)Nc1nc2ccccc2[nH]1	.	.	.	.	43	.
CC1(C)OCC(C2CC(c3ccccc3)NS(=O)(=O)O2)O1 (stereo not given)	.	.	.	.	.	.
Cc1ccc(NCc2nnc(SCC(N)=O)o2)c(C)c1	.	.	.	.	.	.
COc1cc(/C=C2\SC(=S)N(NC(=O)c3ccccc3O)C2=O)ccc1O	.	.	.	.	.	11
COc1ccccc1-c1ccc2n(c1=O)C[C@H]1[C@H](CO)[C@@H](C(=O)N(C)C)N(CC3CCOCC3)[C@@H]21	/	/	/	/	.	/

Source: PubChem BioAssay
